The results in this text go back to ChEMBL document CHEMBL4680229, “Design, synthesis and bioactivity study of N-salicyloyl tryptamine derivatives as multifunctional agents for the treatment of neuroinflammation” (Eur J Med Chem, 2020).

Data set [1] deals with BV-2. Put plainly: Antiinflammatory activity against LPS-induced mouse BV-2 cells assessed as increase in IL-10 production at 40 uM after 24 hrs by ELISA. In kind it is functional, cell-based. Summed up: (§1)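 BV2 cells at 5×10^5 cells/mL stimulated with LPS 1 μg/mL; compound at 10, 20 or 40 μM final for 24 h, DMSO in blanks. Supernatant TNF-α and IL-10 measured by sandwich ELISA and PGE2 by competitive ELISA, OD at 450 nm; at least three independent experiments.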
(In an ELISA, binding on a coated surface is turned into a signal by an enzyme label.)

Data set [2] in a line: Toxicity in Kunming mouse assessed as changes in heart at 1000 mg/kg, po after 14 days. Type of data set: organism-based. The following applies: in vivo, 336 h, time 14 day. Summed up: (§2)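 Mice, five male and five female, given a single oral dose of 1000 mg/kg and observed for behaviour for 14 days. Heart, liver, kidney and stomach then examined grossly and after H&E staining, compared with vehicle controls.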

The nature of data set [3]: Toxicity in Kunming mouse assessed as changes in kidney at 1000 mg/kg, po after 14 days. Conditions: in vivo, 336 h, time 14 day. In kind it is organism-based. The method in brief: as §2
The subject of data set [4] is Mus musculus. In words: Antiinflammatory activity against LPS-induced hippocampal neuroinflammatory Kunming mouse model assessed as reduction in GFAP level in hippocampus at 50 mg/kg, ip administered bid for 6 days by DAPI staining based microscopic method. Type of data set: functional, organism-based. Conditions: time 6.0 day.
For data set [5], the target named is T1, Prostaglandin G/H synthase 2 (Mus musculus) (UniProt Q05769).
T1 sequence (whole entry): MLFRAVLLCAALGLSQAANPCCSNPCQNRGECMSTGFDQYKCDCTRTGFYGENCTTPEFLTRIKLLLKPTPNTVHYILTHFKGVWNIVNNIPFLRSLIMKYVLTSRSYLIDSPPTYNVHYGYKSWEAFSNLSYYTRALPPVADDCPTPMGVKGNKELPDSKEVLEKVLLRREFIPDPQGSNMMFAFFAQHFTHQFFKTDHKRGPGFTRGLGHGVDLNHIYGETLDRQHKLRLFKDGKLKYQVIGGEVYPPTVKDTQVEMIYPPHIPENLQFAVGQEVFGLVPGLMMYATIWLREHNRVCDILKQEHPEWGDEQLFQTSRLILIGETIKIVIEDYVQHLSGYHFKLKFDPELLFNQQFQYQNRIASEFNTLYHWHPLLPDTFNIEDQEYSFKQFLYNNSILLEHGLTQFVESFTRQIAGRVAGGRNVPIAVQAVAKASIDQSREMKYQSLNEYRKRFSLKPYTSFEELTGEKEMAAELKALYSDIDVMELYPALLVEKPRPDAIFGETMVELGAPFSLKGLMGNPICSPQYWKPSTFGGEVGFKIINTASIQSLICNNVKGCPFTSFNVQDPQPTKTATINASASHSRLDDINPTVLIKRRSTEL
In words: Inhibition of COX2 in LPS-induced mouse BV-2 cells assessed as reduction in PGE2 production after 24 hrs by ELISA. Type of data set: cell-based. Summed up:
as §1

Data set [6] is described as follows: Half life in Sprague-Dawley rat at 50 mg/kg, ip up to 24 hrs by LC-MS analysis. In kind it is ADME, organism-based. The following applies: in vivo. The method in brief:
(§3)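 Male Sprague-Dawley rats, six per group, single 50 mg/kg intraperitoneal dose; parameters derived by non-compartmental analysis using the linear trapezoidal method; mean ± SD, n = 6.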

Data set [7] is described as follows: Toxicity in Kunming mouse assessed as behavioral changes at 1000 mg/kg, po up to 14 days. Type of data set: organism-based. Conditions: in vivo, 336 h, time <=14 day. The method in brief: as §2
Data set [8] has as its system BV-2. Put plainly: Cytotoxicity against mouse BV-2 cells assessed as reduction in cell viability after 24 hrs by MTT assay. Type of data set: cell-based. The following applies: BV-2, 24 h. Summed up: (§4)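 C6 or BV2 cells seeded at 1–5×10^5 per well; after 12 h exposed to 0, 6.25, 12.5, 25, 50 or 100 μM (final, DMSO <0.4%) for 24 h. MTT added for 4 h, dissolved in DMSO, read at 570 nm. IC50 as mean of three independent experiments run in triplicate.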
Background: Tetrazolium assays rely on reduction of a dye to a coloured formazan, in cell work by metabolically active cells.

The subject of data set [9] is BV-2. In words: Antiinflammatory activity against LPS-induced mouse BV-2 cells assessed as decrease in ROS production at 10 to 40 uM after 6 hrs by DCFH-DA fluorescence probe based flow cytometric analysis. Type of data set: functional, cell-based. Conditions: dose 10-40 µM. The method in brief: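 BV2 cells with LPS 1 μg/mL and compound at 10, 20 or 40 μM for 6 h, then DCFH-DA 20 μM final for 30 min at 37 °C. Washed in cold PBS and read by flow cytometry, excitation 485 nm and emission 530 nm.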
On the technique in general: In flow cytometry, cells or beads pass a laser one at a time.

Data set [10] is described as follows: Inhibition of LPS-induced NO production in mouse BV-2 cells incubated for 24 hrs by Griess reagent based assay. Conditions: BV-2, 24 h. In kind it is functional, cell-based. Summed up: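 BV2 cells at 5×10^5 cells/mL, LPS 1 μg/mL plus compound at 2.5–40 μM final for 24 h. Supernatant nitrite measured with Griess reagent for 15 min at room temperature in the dark, 540 nm, against a NaNO2 standard curve; IC50 from three repeats.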

Data set [11] deals with Prostaglandin G/H synthase 1 (Homo sapiens) (UniProt P23219). In words: Inhibition of human COX1 assessed as reduction in PGF2alpha formation using arachidonic acid as substrate incubated for 10 mins by ELISA.
For data set [12], the system named is C6. Put plainly: Cytotoxicity against rat C6 cells assessed as reduction in cell viability after 24 hrs by MTT assay. In kind it is cell-based. Conditions: C6, 24 h. The method in brief:
as §4

Data set [13] can be described thus: Toxicity in Kunming mouse assessed as changes in stomach at 1000 mg/kg, po after 14 days. Type of data set: organism-based. Conditions: in vivo, 336 h, time 14 day. Summed up:
as §2

Data set [14] concerns Mus musculus. In words: Antiinflammatory activity against LPS-induced hippocampal neuroinflammatory Kunming mouse model assessed as increase in integral neurons at 50 mg/kg, ip administered bid for 6 days by Nissl staining based microscopic method. In kind it is functional, organism-based. The following applies: time 6.0 day.
Data set [15] concerns Mus musculus. In words: Antiinflammatory activity against LPS-induced hippocampal neuroinflammatory Kunming mouse model assessed as reduction in GFAP level in hippocampus at 50 mg/kg, ip administered bid for 6 days by Western blot analysis. Type of data set: functional, organism-based. The following applies: time 6.0 day.
Data set [16] deals with Prostaglandin G/H synthase 2 (Homo sapiens) (UniProt P35354). In words: Inhibition of human COX2 assessed as reduction in PGF2alpha formation using arachidonic acid as substrate incubated for 10 mins by ELISA.
Sequence of Prostaglandin G/H synthase 2 (Homo sapiens) (P35354 whole entry, looked up): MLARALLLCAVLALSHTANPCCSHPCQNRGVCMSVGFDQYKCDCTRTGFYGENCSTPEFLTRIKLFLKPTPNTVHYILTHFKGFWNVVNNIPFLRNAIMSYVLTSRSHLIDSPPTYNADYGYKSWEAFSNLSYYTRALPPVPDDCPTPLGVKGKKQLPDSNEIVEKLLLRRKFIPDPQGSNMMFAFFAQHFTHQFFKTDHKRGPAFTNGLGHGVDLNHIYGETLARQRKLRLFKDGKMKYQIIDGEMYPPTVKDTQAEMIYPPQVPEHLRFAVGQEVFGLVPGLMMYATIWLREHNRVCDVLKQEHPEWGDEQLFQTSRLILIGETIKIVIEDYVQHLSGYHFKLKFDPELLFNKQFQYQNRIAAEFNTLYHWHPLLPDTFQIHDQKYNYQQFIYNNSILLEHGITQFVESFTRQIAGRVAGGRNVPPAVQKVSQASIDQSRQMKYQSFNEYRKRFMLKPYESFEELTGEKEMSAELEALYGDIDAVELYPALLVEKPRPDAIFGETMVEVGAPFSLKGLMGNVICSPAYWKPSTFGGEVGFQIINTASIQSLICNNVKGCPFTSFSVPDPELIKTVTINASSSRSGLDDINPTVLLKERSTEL
Data set [17] has as its system C6. In words: Inhibition of LPS-induced TNFalpha production in rat C6 cells after 24 hrs by ELISA. In kind it is functional, cell-based. Conditions: dose 10-40 µM. Summed up:
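C6 cells at 5×10^5 cells/mL stimulated with LPS 10 μg/mL; compound at 10, 20 or 40 μM final for 24 h. Supernatant TNF-α measured by sandwich ELISA at 450 nm; at least three independent experiments.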

The nature of data set [18]: Tmax in Sprague-Dawley rat at 50 mg/kg, ip up to 24 hrs by LC-MS analysis. Type of data set: ADME, organism-based. The following applies: in vivo. The method in brief:
as §3

Data set [19] is described as follows: Toxicity in LPS-induced hippocampal neuroinflammatory Kunming mouse model assessed as death at 50 mg/kg, ip administered bid for 6 days […]. Type of data set: organism-based. Conditions: in vivo, 144 h, time 6 day. Summed up:
(§5)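 Male Kunming mice (8 weeks, 20–25 g, n = 10/group) were anaesthetised with i.p. chloral hydrate, then given LPS (3 μL of 10 mg/mL) into the lateral ventricle at 0.5 μL/min; sham mice received 3 μL saline. Compound was then given i.p. at 50 mg/kg in saline with 1% methyl cellulose for six consecutive days. Behaviour and deaths were recorded, and hippocampal slices were Nissl-stained.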

The nature of data set [20]: Toxicity in LPS-induced hippocampal neuroinflammatory Kunming mouse model assessed as behavioral changes at 50 mg/kg, ip administered bid for 6 days […]. In kind it is organism-based. The following applies: in vivo, 144 h, time 6 day. The method in brief: as §5

Each structure is given as a SMILES string. Active and inactive are the calls of the source. The calls are words filed in the database; no cut-off is given here.

Regarding `O=C(NCCc1c[nH]c2ccc(O)cc12)c1ccccc1Nc1ccccc1`, the outcome with BV-2 [1], with Mus musculus [4], in the data set with BV-2 [9], with Mus musculus [14] and with Mus musculus [15] was Active. Besides, the Activity result in [2], in [3], in [7], in data set [13], in data set [19] and in [20] was “Non-Toxic” each time. The inhibition result (in data set [5]; with C6 [17]) was “Dose-dependent effect” each time. Moreover, in data set [6], the half-life (commonly the time in which the quantity being followed falls by half) is 2.72 h. The IC50 (usually the point on the concentration scale where inhibition reaches its midpoint) was over 100 µM with BV-2 [8]; 37.2 µM in data set [10]; 0.38 µM in data set [11]; over 100 µM with C6 [12]; 0.5 µM in data set [16]. Also, the Tmax (as a rule, the time at which the peak concentration occurs) in data set [18] worked out at 0.92 h.
For the compound `Cc1ccc(C(=O)NCCc2c[nH]c3ccccc23)c(O)c1`, the result with BV-2 [1], in the data set with Mus musculus [4], in the data set with BV-2 [9], with Mus musculus [14] and with Mus musculus [15] was Active. The Activity result in [2], in data set [3], in data set [7], in [13], in data set [19] and in data set [20] was “Non-Toxic” throughout. Moreover, the inhibition result (in data set [5]; in the data set with C6 [17]) was “Dose-dependent effect” in each case. In data set [6], this compound had a half-life of 13.9 h. In addition, the IC50 is over 100 µM in the data set with BV-2 [8]; 4.94 µM in [10]; 16.4 µM in [11]; over 100 µM in the data set with C6 [12]; 4.16 µM in data set [16]. Moreover, the Tmax in [18] turned out to be 0.19 h.
